Assay results taken from ChEMBL document CHEMBL1121685, “Development of new mitomycin C and porfiromycin analogues” (J Med Chem, 1981).

What was measured:
Mus musculus [1] = test: Minimum effective dose that show activity against P-388 murine leukemia cells in CDF1 female mice, after intraperitoneal administration (optimal dose is 12.8 mg/kg); type: functional; conditions: P388, ip, read-out: MED
In short: (§1)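 10⁶ P-388 ascites cells implanted ip in CDF₁ female mice. Six mice per dose, 10 saline-injected controls, and a concurrent mitomycin C reference group. %T/C = median survival time of treated/control × 100. MED is the lowest dose giving %T/C > 125. Therapeutic ratio = optimal dose/MED.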

Mus musculus [2] = test: Effect of compound on total white blood cell count in BDG1 male mice, after intraperitoneal administration at a dose of 39.4 mg/kg on day 3; type: functional
In short: (§2)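 Single ip dose given on day 0 to BDG1 male mice over a descending dose series. Total white blood cell count is expressed as % change from untreated control on days 3, 5 and 7. Significance is flagged at p ≤ 0.05 and p ≤ 0.01.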

Mus musculus [3] = test: Activity of compound dose of 9 mg/kg/day against Murine B-16 Melanocarcinoma in mice; type: functional
Mus musculus [4] = test: Antitumor activity against P-388 murine leukemia cells in CDF1 female mice after intraperitoneal administration at the specified optimal dose of 12.8 mg/kg; type: functional
Mus musculus [5] = test: Number of cured survivors, 45 days after administration of compound at a dose of 18 mg/kg/day in mice; type: functional
Mus musculus [6] = test: Effect of compound on total white blood cell count in BDG1 male mice, after intraperitoneal administration at a dose of 39.4 mg/kg on day 5; type: functional; in short: as §2
Mus musculus [7] = species on record: Mus musculus; test: Half-wave potential produced by the compound at their optimal dose; type: functional; parameters: unit not given here
Mus musculus [8] = test: Activity of compound dose of 18 mg/kg/day against Murine B-16 Melanocarcinoma in mice; type: functional
Mus musculus [9] = test: Effect of compound on total white blood cell count in BDG1 male mice, after intraperitoneal administration at a dose 29.6 mg/kg on day 7; type: functional
In short: (§3)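 BDG₁ male mice received a single ip dose on day 0. The dose series topped out at the LD₅₀ level, or at twice the optimal dose for some agents. Total white blood cell count was taken on days 3, 5 and 7 and expressed as % change from untreated controls. Significance was set at p ≤ 0.05 or p ≤ 0.01.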

Mus musculus [10] = test: Activity of compound dose of 4.5 mg/kg/day against Murine B-16 Melanocarcinoma in mice; type: functional
Mus musculus [11] = test: Number of cured survivors, 45 days after administration of compound at a dose of 36 mg/kg/day in mice; type: functional
Mus musculus [12] = test: Effect of compound on total white blood cell count in BDG1 male mice, after intraperitoneal administration at a dose of 22.2 mg/kg on day 7; type: functional; in short: as §2
[13] = Therapeutic ratio is expressed as ratio of optimal dose and minimum effective dose; type: ADME; conditions: mouse; read-out: TR; in short: as §1
Mus musculus [14] = test: Effect of compound on total white blood cell count in BDG1 male mice, after intraperitoneal administration at a dose of 50.9 mg/kg on day 7; type: functional
In short: (§4)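 Single ip dose given on day 0 to BDG₁ male mice. Total white blood cell count measured on days 3, 5 and 7, expressed as % change from control. Highest dose was at the LD₅₀, or at twice the optimal dose where so footnoted. Significance reported at p ≤ 0.05 and p ≤ 0.01. D marks death of one or more mice.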

Mus musculus [15] = test: Activity of compound dose of 36 mg/kg/day against Murine B-16 Melanocarcinoma in mice; type: functional
Mus musculus [16] = test: Activity of compound dose of 2.25 mg/kg/day against Murine B-16 Melanocarcinoma in mice; type: functional
Mus musculus [17] = species on record: Mus musculus; test: Degree of leukopenia produced by compound is assessed form Percent change in white cells on days 5; type: functional; in short: as §3
Mus musculus [18] = test: Effect of compound on total white blood cell count in BDG1 male mice, after intraperitoneal administration at a dose of 22.2 mg/kg on day 5; type: functional; in short: as §2
Mus musculus [19] = test: Effect of compound on total white blood cell count in BDG1 male mice, after intraperitoneal administration at a dose of 22.2 mg/kg on day 3; type: functional; in short: as §2
Mus musculus [20] = test: Number of tumored survivors, 45 days after administration of compound at a dose of 18 mg/kg/day in mice; type: functional
Mus musculus [21] = test: Activity of compound dose of 1.13 mg/kg/day against Murine B-16 Melanocarcinoma in mice; type: functional
Mus musculus [22] = test: Effect of compound on total white blood cell count in BDG1 male mice, after intraperitoneal administration at a dose of 29.6 mg/kg on day 5; type: functional; in short: as §2
Mus musculus [23] = test: Effect of compound on total white blood cell count in BDG1 male mice, after intraperitoneal administration at a dose of 29.6 mg/kg on day 3; type: functional; in short: as §2
Mus musculus [24] = test: Effect of compound on total white blood cell count in BDG1 male mice, after intraperitoneal administration at a dose of 50.9 mg/kg on day 3; type: functional; in short: as §4
Mus musculus [25] = test: Effect of compound on total white blood cell count in BDG1 male mice, after intraperitoneal administration at a dose of 3 mg/kg on day 3; type: functional; in short: as §2
Mus musculus [26] = test: Effect of compound on total white blood cell count in BDG1 male mice, after intraperitoneal administration at a dose of 2.55 mg/kg on day 5; type: functional; in short: as §2
Mus musculus [27] = test: Effect of compound on total white blood cell count in BDG1 male mice, after intraperitoneal administration at a dose of 3 mg/kg on day 7; type: functional; in short: as §2
Mus musculus [28] = test: Effect of compound on total white blood cell count in BDG1 male mice, after intraperitoneal administration at a dose of 1.27 mg/kg on day 7; type: functional; in short: as §3
Mus musculus [29] = test: Effect of compound on total white blood cell count in BDG1 male mice, after intraperitoneal administration at a dose of 2.55 mg/kg on day 7; type: functional; in short: as §2
Mus musculus [30] = test: Antitumor activity against P-388 murine leukemia cells in CDF1 female mice after intraperitoneal administration at the specified optimal dose of 1.6 mg/kg; type: functional
Mus musculus [31] = test: Effect of compound on total white blood cell count in BDG1 male mice, after intraperitoneal administration at a dose of 2.55 mg/kg on day 3; type: functional; in short: as §2
Mus musculus [32] = test: Effect of compound on total white blood cell count in BDG1 male mice, after intraperitoneal administration at a dose of 1.69 mg/kg on day 7; type: functional; in short: as §3
Mus musculus [33] = test: Minimum effective dose that show activity against P-388 murine leukemia cells in CDF1 female mice, after intraperitoneal administration (optimal dose is 1.6 mg/kg); type: functional; conditions: P388, ip, read-out: MED
Mus musculus [34] = test: Effect of compound on total white blood cell count in BDG1 male mice, after intraperitoneal administration at a dose of 1.27 mg/kg on day 5; type: functional; in short: as §3
Mus musculus [35] = test: Effect of compound on total white blood cell count in BDG1 male mice, after intraperitoneal administration at a dose of 3 mg/kg on day 5; type: functional; in short: as §2
Mus musculus [36] = test: Effect of compound on total white blood cell count in BDG1 male mice, after intraperitoneal administration at a dose of 1.69 mg/kg on day 3; type: functional; in short: as §3
Mus musculus [37] = species on record: Mus musculus; test: Degree of leukopenia produced by compound is assessed form Percent change in white cells on day 7; type: functional; in short: as §3
Mus musculus [38] = test: Effect of compound on total white blood cell count in BDG1 male mice, after intraperitoneal administration at a dose of 1.27 mg/kg on day 3; type: functional; in short: as §3
Mus musculus [39] = test: Effect of compound on total white blood cell count in BDG1 male mice, after intraperitoneal administration at a dose of 1.69 mg/kg on day 5; type: functional; in short: as §3

## COC12[C@@H]3N[C@@H]3CN1C1=C(C(=O)C(NCc3ccco3)=C(C)C1=O)[C@@H]2COC(N)=O (stereo partly specified)
Mus musculus [1]
  minimal effective dose: < 0.4 mg/kg
Mus musculus [2]
  Change: -84%
Mus musculus [3]
  T/C: 186%
Mus musculus [4]
  T/C: 276%
Mus musculus [5]
  Survivors: 3
Mus musculus [6]
  Change: -74%
Mus musculus [7]
  E1/2: -0.39
Mus musculus [8]
  T/C: 219%
Mus musculus [9]
  Change: 0%
Mus musculus [10]
  T/C: 170%
Mus musculus [11]
  Survivors: 6
Mus musculus [12]
  Change: -1%
[13]
  selectivity ratio: > 32
Mus musculus [14]
  Change: -64%
Mus musculus [15]
  T/C: 247%
Mus musculus [16]
  T/C: 148%
Mus musculus [17]
  Change: -54%
Mus musculus [18]
  Change: 62%
Mus musculus [19]
  Change: -70%
Mus musculus [20]
  Survivors: 1
Mus musculus [21]
  T/C: 125%
Mus musculus [22]
  Change: -67%
Mus musculus [23]
  Change: -78%
Mus musculus [24]
  Change: -76%

## COC12[C@@H]3N[C@@H]3CN1C1=C(C(=O)C(N3CC3)=C(C)C1=O)[C@@H]2COC(N)=O (stereo partly specified)
Mus musculus [25]
  Change: -12%
Mus musculus [26]
  Change: 34%
Mus musculus [27]
  Change: 13%
Mus musculus [28]
  Change: 3%
Mus musculus [29]
  Change: 18%
Mus musculus [30]
  T/C: 266%
Mus musculus [31]
  Change: 15%
Mus musculus [32]
  Change: -11%
Mus musculus [33]
  minimal effective dose: 0.025 mg/kg
Mus musculus [7]
  E1/2: -0.31
Mus musculus [34]
  Change: 27%
[13]
  selectivity ratio: 64
Mus musculus [35]
  Change: 3%
Mus musculus [36]
  Change: 16%
Mus musculus [37]
  Change: -11%
Mus musculus [38]
  Change: -16%
Mus musculus [39]
  Change: 9%
